# Screening results: PubChem BioAssay, several laboratories
# Compounds with a hit are over-represented: about 0.72% of the library has one in this group of screens.
# AI-2 QS modul – modulates the Vibrio harveyi AI-2 quorum sensing system; Vibrio harveyi JMH597 AI-2 luminescence/OD600 ratio, 9 h; hits give low values; strain lacks LuxN and CqsS sensors; 0 = neutral-control median; activity change, % at 7.5 µM; 0.4% of 300,000 active; AID 2094; in the data active = activity change below about -75%, passing the limit was not always enough;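 also: luminescence divided by OD600 gain over 9 h not by final OD600 alone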
# STK33 kinase inh – blocks human STK33 kinase activity; purified STK33, MBP phosphorylation, ADP-Glo luminescence; Q9BYT3; 0.073% of 320,000 active; inhibition, % at 10 µM;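 active = inhibition at or above 25%, using the most active replicate where run in duplicate; inactive = inhibition below 25%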
# GSK3beta inhib – blocks human GSK3beta kinase activity; 0.038% of 300,000 active; AID 2097; activity score (negative = inhibition), % at 10 µM; GST-GSK3beta kinase, ADP-Glo luminescence, 60 min; hits give low values;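 active = more than half of replicate wells score below -50%, meaning over 50% inhibition versus plate controls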;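 also: 0% = median DMSO wells and -100% = median GW8510 positive control wells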
# Target sequence (P49841 whole entry, looked up): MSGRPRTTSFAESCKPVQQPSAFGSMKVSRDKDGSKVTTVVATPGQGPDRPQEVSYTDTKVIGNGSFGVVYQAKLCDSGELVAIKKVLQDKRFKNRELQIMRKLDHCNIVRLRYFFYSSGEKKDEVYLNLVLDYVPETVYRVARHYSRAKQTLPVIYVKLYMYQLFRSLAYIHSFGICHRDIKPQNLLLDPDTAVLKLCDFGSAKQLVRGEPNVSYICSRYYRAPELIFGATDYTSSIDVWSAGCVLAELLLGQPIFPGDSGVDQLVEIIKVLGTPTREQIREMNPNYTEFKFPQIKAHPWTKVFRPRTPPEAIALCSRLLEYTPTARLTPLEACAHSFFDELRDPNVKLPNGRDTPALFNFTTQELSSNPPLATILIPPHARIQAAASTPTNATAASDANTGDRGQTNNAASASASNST
#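 Assay system: GST-tagged human GSK3beta kinase, cell-free; Input: 1.6 ng GSK3beta; Medium: Tris/MgCl2 kinase buffer; Timing: 60 min enzyme reaction, room temperature; Signal: ADP-Glo luminescence quantifying ADP generated by kinase; Evaluation: score relative to plate controls; Benchmarks: DMSO neutral wells and GW8510 at 20 µM as positive.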
# Yeast superoxide – lowers age-related superoxide in aged yeast cells. S. cerevisiae aged cells, superoxide DHE fluorescence; hits give low values. 0.18% of 330,000 active. superoxide response (% of plate mean), % at 10 µM;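 active = superoxide response under a set limit, about three screen SD below normal, cut at about 65% in these data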;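 also: yeast aged for seven days with compound at 30 °C before DHE staining; 100% = average MFI of all compound-treated wells on the plate with controls excluded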
# PolyA inhibitor – yeast polyadenylation inhibition; AID 1875; S. cerevisiae SKY197-pL101 polyadenylation reporter, beta-gal luminescence; efflux-impaired pdr1/pdr3 knockout yeast; score 100 = 6 SD above DMSO; activity score, % at 12 µM; 0.02% of 300,000 active;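 active = lowest replicate activity score at least 50, where 100 means six control SD above control mean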;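 also: yeast exposed to compound for 9 h at 30 °C; higher score means more reporter readthrough which indicates perturbed polyadenylation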
# GSK3 alpha inh – human GSK-3 alpha kinase inhibition. P49840. ADP-Glo luminescence, 60 min. inhibition, % at 10 µM. 0.1% of 320,000 active. AID 2650;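 active = more than half of replicates show inhibition above 20%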;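 also: GST-tagged GSK-3 alpha with peptide substrate and 25 µM ATP; 0% = DMSO neutral wells and 100% = GW8510 positive control wells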
# Superoxide pick – confirmation of caloric restriction mimetics inhibiting yeast age-related superoxide; shares compounds with Yeast superoxide; S. cerevisiae aging, superoxide DHE fluorescence; hits give low values; 1% of 850 active; superoxide response (% of plate), % at 10 µM;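 active = superoxide signal below 65% of the plate average of sample wells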;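 also: cells aged with compound for 7 days at 30 degrees C before staining; 100% equals mean DHE fluorescence of all compound wells on the plate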
# DHE counter – counter-screen for compounds affecting DHE oxidation and fluorescence in yeast; shares compounds with Yeast superoxide; S. cerevisiae BY4741, flow cytometry; hits give low values; fluorescence response, % at 10 µM; AID 435000; 850 tested, under 10 active;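 active = fluorescence response below 15%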;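 also: percent of the mean fluorescence averaged over all compound wells on the plate; lower means stronger quenching of DHE signal or ROS scavenging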
# The depositor's hits bear a star; i = inactive; x = no result given.
SMILES,AI-2 QS modul,STK33 kinase inh,GSK3beta inhib,Yeast superoxide,PolyA inhibitor,GSK3 alpha inh,Superoxide pick,DHE counter
Cc1ccc(N2CCN(C(=O)c3cccc([N+](=O)[O-])c3)CC2)cc1Cl,21,-1,0,112,32,-2,88,99
CC(=O)N1CCN(C(=O)c2ccc3c(c2)S(=O)(=O)c2ccccc2C3=O)CC1,8,-2,0,47*,1,0,95,99
[O-][n+]1c2ccccc2[n+]([O-])c2cc(O)ccc21,-2,4,-8,51*,3,3,61*,90
CSc1ccccc1C(=O)N1CCN(c2ccc(F)cc2)CC1,3,0,0,95,15,0,109,90
O=C(CN1CCN(C(=O)c2c(F)cccc2F)CC1)Nc1ccccc1C(F)(F)F,24,-1,-13,52*,1,-2,108,110
O=C(CSc1nnc(-c2ccc(O)cc2)n1Cc1ccco1)N1CCc2ccccc2C1,27,0,-2,60*,9,3,92,92
Cc1cc(NC(=O)CSc2nnc(-c3ccco3)o2)no1,21,-2,0,105,17,-3,x,x
CCOC(=O)NC(=O)/C(C#N)=N/Nc1c(F)cccc1F,-1,x,0,93,-7,x,101,104
COc1ccc(C)cc1-n1nnnc1SCc1cn2ccsc2n1,11,-3,2,62*,17,11,118,110
COC(=O)Cn1c(=O)c2c(nc3n2CCCN3Cc2ccccc2)n(C)c1=O,17,-1,6,104,-15,-4,x,x
Cc1sc(NC(=O)C2C3C=CC(C3)C2C(=O)O)c(C(N)=O)c1-c1ccc(C(C)C)cc1 (stereo not given),-4,1,4,97,11,-2,x,x
CCN(CC)C(=O)CSC1=Nc2ccccc2C2=NC(Cc3c[nH]c4ccccc34)C(=O)N12 (stereo not given),49,1,0,65*,13,-6,104,91
COC(=O)c1ccc(N)cc1O,23,-2,0,88,10,1,x,x
COCc1nnc(NC(=O)c2ccc(S(=O)(=O)N3CCOCC3)cc2)o1,24,2,-4,103,4,1,118,117
CCc1c(C)nc2cc(-c3ccc(Cl)cc3)[nH]n2c1=O,x,0,x,92,-20,-3,99,97
Cc1ccc(/C=N/NC(=O)Nc2ccccc2)o1,5,3,1,94,3,4,x,x
COc1ccc(CNC(=O)c2cc3ccccc3oc2=O)cc1,12,-1,-1,63*,9,-2,96,93
O=C(CCCN1C(=O)c2cccc3cccc(c23)C1=O)NCc1cccs1,12,-5,1,98,-2,-1,x,x
CN1CCN(C(=O)c2cc3cc(Cl)ccc3[nH]2)CC1,-31,-1,0,99,-5,1,x,x
CCC(=O)Nc1ccc(C(=O)Cn2ncc(Cl)c(Cl)c2=O)cc1,-30,-1,2,105,-5,0,x,x
Fc1cccc2sc(Nc3nc4ccccc4s3)nc12,17,-2,4,65*,3,0,93,109
OCCN(CCO)CC(O)Cn1c2ccccc2c2ccccc21 (stereo not given),37,0,-2,124,-11,16,91,99
CN(Cc1nccn1C)C(=O)c1cc(COc2cccc(C(F)(F)F)c2)on1,20,-2,2,83,7,0,x,x
CCN(CC)C(=O)c1ccc(NS(=O)(=O)c2ccccc2)cc1,16,-1,-5,89,10,x,x,x
C=CCSc1nnc(-c2ccc([N+](=O)[O-])cc2)o1,16,1,1,64*,-8,0,106,91
SMILES,AI-2 QS modul,STK33 kinase inh,GSK3beta inhib,Yeast superoxide,PolyA inhibitor,GSK3 alpha inh,Superoxide pick,DHE counter
CCOC(=O)N1CCC(N2CCCC(C(=O)c3ccccc3OC)C2)CC1 (stereo not given),12,-2,-2,102,9,-1,x,x
O=C(CCCOc1ccccc1)Nc1ccc(Cl)cn1,5,1,-4,58*,4,-2,96,89
COc1ccccc1Oc1coc2cc(O)ccc2c1=O,20,1,3,102,20,-2,x,x
Cc1ccc(S(=O)(=O)NCc2ccccn2)cc1C,10,1,0,103,-13,-3,x,x
COc1ccc2nc3ccccc3nc2c1N,x,2,2,49*,3,1,57*,94
CCCC(=O)N1N=C(c2ccccc2)CC1c1cn(C)c2ccccc12 (stereo not given),22,-2,3,100,-3,0,x,x
NS(=O)(=O)c1ccc(N/N=C/c2ccc(C(=O)O)cc2)c([N+](=O)[O-])c1,16,-2,1,97,-2,4,x,x
CC(C)CCC(=O)N1CCOC1=O,-4,0,0,109,-7,0,x,x
COC(=O)c1cccc(NC2CC(=O)N(c3ccc(OC)c(OC)c3)C2=O)c1 (stereo not given),3,3,-1,62*,9,-8,97,93
Cc1cc(C)n2nc(-c3ccc(Cl)cc3)cc2n1,8,-1,2,105,-7,-2,99,101
O=c1cc(-c2ccc(O)cc2)oc2c1ccc1ccccc12,x,-2,x,87,x,-3,x,x
Cc1cc(-c2n[nH]c(=S)n2Cc2ccco2)nn1C,11,4,5,65*,13,9,102,98
O=C(CCOc1ccccc1)Nc1cccc([N+](=O)[O-])c1,-26,1,2,101,1,-2,x,x
COc1ccc(NC(=O)c2ccc(S(=O)(=O)N3CCOCC3)o2)cc1,36,1,-4,64*,6,4,95,91
Cc1cc(C(=O)Nc2cccc(C)c2C)c2ccccc2n1,19,-3,0,108,2,5,x,x
O=C(NC1CC2CCCC(C1)N2Cc1cccs1)c1ccc([N+](=O)[O-])cc1 (stereo not given),0,0,-2,115,4,2,x,x
COC(=O)C1CCN(CC(=O)Nc2ccc(OC)c(Cl)c2)CC1,7,-2,2,92,-4,-6,x,x
Cc1nnc(NC(=O)c2ccc(S(=O)(=O)N3CCCCC3C)cc2)o1 (stereo not given),30,3,-2,93,-30,5,x,x
